# High-throughput results as filed in PubChem.
# Diaph act CS – diaphorase activation or chemical reduction counter-screen. activation factor at 20 µM. actives 0.005% (n = 190,000). Diaphorase/resazurin coupled assay, resorufin fluorescence, 16 min; active compounds read high; 1 = vehicle wells, 0 = NADH-free wells;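 active means diaphorase activity raised at least twofold by the compound at 20 µM; inactive means activation factor below 2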
#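 test system = bacterial diaphorase enzyme (C. kluyveri) | quantity = enzyme 0.07 U/mL final | reagent = NADH substrate 0.114 mM plus resazurin dye 0.1 mM, final | incubation = 16 min enzyme reaction, ambient temperature | buffer or medium = HEPES pH 7.4 buffer with MgCl2 and Tween 20 | signal = fluorescence of resorufin, 544 nm excitation, 590 nm emission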
# DTT redox prof – compounds producing H2O2 with reducing agent – biochemical, NIH compound library profiling, artefact control for MLSCN library redox annotation, primary screen; activation, % at 10 µM; AID 878; DTT-dependent redox cycling H2O2, phenol red/HRP absorbance; 100% = 100 µM peroxide control, 0% = buffer; actives 0.03% (n = 200,000);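 active means activation of at least 50% relative to the plate's high and low controls in the primary single-dose screen; inactive means activation below 50%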;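 further: compound incubated with DTT at 0.8 mM final as the reducing agent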
# G6PDH counter – inhibits Leuconostoc G6PDH, flagging false hits in G6PDH-based assays; Purified L. mesenteroides G6PDH, diaphorase/resazurin coupled fluorescence, 45 min; inhibition, % at 5 µM; actives 0.12% (n = 200,000); AID 1020
# PfGluPho inh – PfG6PD (Plasmodium falciparum) enzyme inhibition; PfGluPho enzyme, NADPH resazurin-diaphorase fluorescence; actives 0.78% (n = 350,000); AID 504690; inhibition, % at 20 µM;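 active means inhibition reaching at least a set limit at 20 µM in the primary screen, cut at about 59% in these data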;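 further: 0% = DMSO wells with substrate and 100% = DMSO wells lacking glucose-6-phosphate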
# Diaphorase inh – diaphorase inhibition or chemical oxidation counter-screen | diaphorase resazurin-to-resorufin fluorescence, NADH, 16 min; bacterial (C. kluyveri) enzyme, not human | inhibition, % at 20 µM | actives 0.69% (n = 190,000) | AID 1217;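 active means primary screen inhibition at 20 µM above a set limit, cut at about 50% in these data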;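 further: plate controls were DMSO with full reaction for no effect and wells lacking NADH for full effect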
#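 material = Clostridium kluyveri diaphorase enzyme | amount = 0.14 U/mL diaphorase, enzyme working solution | schedule = incubation 16 min, room temperature | detection = fluorescence of resorufin formed from resazurin, Ex 544/Em 590 nm | benchmarks = positive control minus NADH, DMSO neutral control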
# L major viab – reduces viability of Leishmania major promastigotes. resazurin fluorescence viability. inhibition, % at 10 µM. actives 9% (n = 200,000);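 further: promastigotes grown with compound for 44 hours at 28 °C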
# Numbers without * were called inactive; x = not tested or not shown. This is one part of a sample in which hits are shown more often than they occur. Unless noted, no stated cut-off is given here; in the data, active means inhibition above about 50%; inactive means the rest.
SMILES,Diaph act CS,DTT redox prof,G6PDH counter,PfGluPho inh,Diaphorase inh,L major viab
Cc1nc2c(C(=O)NCc3ccccc3Cl)c[nH]n2c(=O)c1Cl,0.8,-4,-11,-11,15,-5
CC(=O)Nc1cccc(C(=O)/C=C/c2ccc(N(C)C)cc2)c1,0.9,-1,-4,34,12,7
COc1ccc(-c2c(C)oc3c(CN4CCOCC4)c(O)ccc3c2=O)cc1OC,x,x,x,-6,x,x
Cc1ccc(NC(=O)N/C=C/c2ccco2)cc1,1,-1,5,5,2,-3
COc1ccccc1N1CCN(S(=O)(=O)c2ccc3nc(-c4ccccc4)[nH]c3c2)CC1,0.9,1,13,5,14,57*
Cc1cc(S(=O)(=O)Nc2ccc3c(c2)n(C)c(=O)n3C)ccc1F,0.9,0,-2,26,12,4
COc1ccc(-c2nc3cccc(C)n3c2NCC2CCCO2)cc1O (centres undefined),1,0,23,4,1,-5
Cn1c(C(=O)NCCN2CCCCCC2)cc2c(=O)n(C)c3ccccc3c21,1,0,13,59,3,70*
CCOc1ccc(-n2c(SCc3ccc([N+](=O)[O-])cc3)nnc2-c2ccccc2)cc1,0.7,0,-6,11,25,92*
Cc1cccc(S(=O)(=O)c2c(C)cc(C)[nH]c2=O)c1,x,x,x,-11,x,x
CCOc1ccc(NC(=O)CC2C(=O)N(C)C(=S)N2Cc2ccco2)cc1 (centres undefined),0.9,0,-13,-2,8,-3
O=C(c1cnn2c(C(F)(F)F)cc(-c3ccccc3)nc12)N1CCCc2ccccc21,0.8,0,5,-8,17,0
CCOC(=O)N1CCN(S(=O)(=O)c2ccc(C(=O)Nc3nnc(CC)o3)cc2)CC1,1,0,24,-16,3,59*
CC(C)n1nnc(-c2ccc(OCc3ccccc3F)cc2)n1,x,x,x,-3,x,x
CCCN(CCC)C(=O)c1oc2ccccc2c1NC(=O)Cc1cccc(OC)c1,x,x,x,1,x,x
Cc1ccc(O)c(C2=NCCNC(C(F)(F)C(F)F)=C2)c1,0.9,0,-3,-9,13,-8
CCOc1ccc(/C=C/C2=Cc3c(sc(NC(=O)CSc4n[nH]c(N)n4)c3C#N)C(C)(C)C2)cc1,0.7,-3,0,21,25,100*
CN(C)CCNC(=O)c1cccc2nc3cccc(F)c3nc12,x,x,x,-2,x,x
Cc1ccc2[nH]c(=O)c(CN(CC3CCCO3)S(=O)(=O)c3c(C)ccc4nsnc34)cc2c1 (centres undefined),0.8,0,10,-5,25,95*
Cc1c(Cl)c(=O)oc2cc(OCC(=O)NCc3cccs3)ccc12,0.9,0,1,-18,6,62*
CCN(CC)CCCNC(=O)C1CCN(C(=O)c2cc3sccc3n2Cc2ccc(F)cc2)CC1,0.8,2,8,8,15,99*
O=[N+]([O-])c1ccccc1S(=O)(=O)Oc1ccccc1/C=N/n1cnnc1,0.8,0,-6,56,17,72*
CC1CCCCN1S(=O)(=O)c1ccc(C(=O)Nc2sccc2C(N)=O)cc1 (centres undefined),0.8,-1,12,12,19,18
CN1CCCCc2c1nc1ccccc1c2N (tested in a mixture with another compound),0.8,1,5,-14,20,92*
Cc1onc(-c2ccccc2Cl)c1C(=O)OCC(=O)Nc1cccc(S(=O)(=O)N2CCOCC2)c1,0.9,0,3,12,7,64*
SMILES,Diaph act CS,DTT redox prof,G6PDH counter,PfGluPho inh,Diaphorase inh,L major viab
COc1ccc(Cl)cc1NC(=O)CN1CCC(n2nnc3ccccc32)CC1,0.9,1,3,9,6,13
O=C(CNCc1cccs1)Nc1ccc(N2CCCCCC2)cc1,0.8,-2,2,3,15,51*
Cc1ccc(/C=N/Nc2nc3ccccc3[nH]2)s1,1.1,0,-23,16,-6,57*
COc1ccc(C2NC(=O)NC(C)=C2[N+](=O)[O-])cc1 (centres undefined),x,x,x,9,x,x
Cc1ccccc1OCCNC(=S)Nc1ccccc1,0.9,-8,12,2,11,8
CCC(=O)Nc1cccc(C(=O)/C=C/c2cc(Br)ccc2OC)c1,0.8,2,1,18,17,100*
Fc1ccc(CN2C3=NCCCN3c3ccccc32)cc1,0.9,0,0,2,11,-3
O=C(Nc1nccs1)c1cccc(NC(=O)c2ccco2)c1,1,1,-4,11,1,97*
CCOc1ccc(Nc2nc(N3CCCCC3)nc(N3CCCCC3)n2)cc1,0.8,0,8,19,21,59*
C=CCNC(=O)c1ccccc1NC(=O)c1ccc(Cl)c(S(=O)(=O)Nc2ccccc2)c1,0.7,-8,4,-7,31,58*
CN(C)CCCNc1oc(-c2ccc(Cl)cc2)nc1C#N,1.2,0,4,-15,-17,83*
Cc1nc2cc(C(F)(F)F)ccc2n1C,0.9,-1,5,0,6,-3
CS(=O)(=O)N(CC(=O)N1CCN(c2ccccc2)CC1)c1ccc(Cl)c(C(F)(F)F)c1,0.8,0,5,2,20,89*
CN(C)c1ccc(CNC23CC4CC(CC(C4)C2)C3)cc1,x,-7,x,x,x,87*
CC(=O)NC(c1ccccc1)c1cc([N+](=O)[O-])c2cccnc2c1O (centres undefined),0.4,-1,61*,29,56*,-3
Cc1ccn2cc(-c3cccc(NC(=O)C(C)C)c3)nc2c1,0.9,-1,3,11,7,7
C=C(C)c1cccc(C(C)(C)NC(=O)Nc2ccccc2OCC)c1,0.9,1,18,8,9,55*
O=S(=O)(NCCC1=CCCCC1)c1ccc(Br)cc1,x,x,x,24,x,x
COc1cccc(-c2cc3nc(-c4ccccc4)cc(N4CCC5(CC4)OCCO5)n3n2)c1,0.9,2,10,5,14,63*
